# ChEMBL document CHEMBL1127482 (J Med Chem, 1994)
# *1 amine or outer side, *2 acyl side, *3 side chain or, on linkers, in order; H or OH if unused. Where a SMILES comes first, the peptide text is derived from it. Bridges are numbered along the chain shown (N, C = ends). X1 = O=C(CC1(S[*:2])CCCCC1)[*:1]; X4 = C[C@H](S[*:2])C(=O)[*:1]
# Experiments:
# Homo sapiens = species on record: Homo sapiens; assay: Inhibition of 10 uM ADP induced platelet aggregation in human platelet rich citreated plasma (PRP); assay type: functional
# In short: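 Aggregation is read as the increase in light transmission in an aggregometer, with platelets used within 3 h of collection. IC50 comes from regression of dose-response curves for inhibition of maximal aggregation, adjusted against a standard run in each experiment.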
# Integrin alpha-V/beta-5 = Integrin alpha-V/beta-5 (Homo sapiens, UniProt P06756+P18084); assay: Binding affinity against integrin alpha V-beta5 in enzyme linked immunosorbent assay (ELISA); assay type: protein-complex assay
# In short: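 It is added to wells coated with human vitronectin in 0.1 M carbonate, pH 9.6, with 10-fold serial peptide dilutions for 3 h at room temperature. Detection uses rabbit anti-VnR, HRP anti-rabbit IgG and o-phenylenediamine/H2O2.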
# [1] = target: Integrin alpha-IIb/beta-3 (Homo sapiens, UniProt P05106+P08514); assay: Binding affinity against integrin alpha 2b-beta 3 in enzyme linked immunosorbent assay (ELISA); assay type: protein-complex assay
# In short: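 Purified human platelet αIIbβ3 (from outdated platelets, octyl glucoside extract) in TBS with 20 mM octyl glucoside, 2 mM MgCl2 and 2 mM CaCl2 binds to plate-coated human fibrinogen (10 µg/mL in TBS) with 10-fold serial peptide dilutions for 3 h at room temperature. Bound receptor is detected with rabbit anti-αIIbβ3, then HRP anti-rabbit IgG, with o-phenylenediamine/H2O2 at pH 5.0. IC50 is reported.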
# Chain of Integrin alpha-V/beta-5 (P06756 31-889 limits assumed): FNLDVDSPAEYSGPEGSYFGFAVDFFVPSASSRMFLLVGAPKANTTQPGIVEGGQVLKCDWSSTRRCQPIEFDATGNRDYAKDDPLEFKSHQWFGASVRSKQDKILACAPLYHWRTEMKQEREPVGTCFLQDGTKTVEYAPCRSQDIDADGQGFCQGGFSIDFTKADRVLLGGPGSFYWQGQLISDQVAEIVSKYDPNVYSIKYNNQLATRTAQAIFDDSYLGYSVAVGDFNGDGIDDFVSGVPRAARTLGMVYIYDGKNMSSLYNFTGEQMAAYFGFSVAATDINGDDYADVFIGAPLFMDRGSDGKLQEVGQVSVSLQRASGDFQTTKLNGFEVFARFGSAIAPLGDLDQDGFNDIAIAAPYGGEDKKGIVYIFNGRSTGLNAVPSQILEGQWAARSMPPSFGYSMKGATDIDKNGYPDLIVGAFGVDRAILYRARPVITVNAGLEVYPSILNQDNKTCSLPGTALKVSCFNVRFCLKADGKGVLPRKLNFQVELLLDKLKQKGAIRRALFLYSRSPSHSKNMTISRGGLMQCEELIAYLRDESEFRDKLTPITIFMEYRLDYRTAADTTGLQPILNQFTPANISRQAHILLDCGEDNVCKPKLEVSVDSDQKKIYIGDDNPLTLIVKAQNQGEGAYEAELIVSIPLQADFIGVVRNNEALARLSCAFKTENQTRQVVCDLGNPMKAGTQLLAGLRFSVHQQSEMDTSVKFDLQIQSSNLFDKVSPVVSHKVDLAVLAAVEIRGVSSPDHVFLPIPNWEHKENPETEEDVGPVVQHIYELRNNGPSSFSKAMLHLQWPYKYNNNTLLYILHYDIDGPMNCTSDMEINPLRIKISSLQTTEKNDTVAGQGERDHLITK
# Chain of Integrin alpha-V/beta-5 (P06756 891-1048 limits assumed): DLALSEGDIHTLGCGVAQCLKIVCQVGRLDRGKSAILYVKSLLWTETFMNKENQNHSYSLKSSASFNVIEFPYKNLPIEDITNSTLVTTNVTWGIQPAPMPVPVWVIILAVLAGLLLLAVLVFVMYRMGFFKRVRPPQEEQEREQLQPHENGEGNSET
# Chain of Integrin alpha-V/beta-5 (P18084 24-799 limits assumed): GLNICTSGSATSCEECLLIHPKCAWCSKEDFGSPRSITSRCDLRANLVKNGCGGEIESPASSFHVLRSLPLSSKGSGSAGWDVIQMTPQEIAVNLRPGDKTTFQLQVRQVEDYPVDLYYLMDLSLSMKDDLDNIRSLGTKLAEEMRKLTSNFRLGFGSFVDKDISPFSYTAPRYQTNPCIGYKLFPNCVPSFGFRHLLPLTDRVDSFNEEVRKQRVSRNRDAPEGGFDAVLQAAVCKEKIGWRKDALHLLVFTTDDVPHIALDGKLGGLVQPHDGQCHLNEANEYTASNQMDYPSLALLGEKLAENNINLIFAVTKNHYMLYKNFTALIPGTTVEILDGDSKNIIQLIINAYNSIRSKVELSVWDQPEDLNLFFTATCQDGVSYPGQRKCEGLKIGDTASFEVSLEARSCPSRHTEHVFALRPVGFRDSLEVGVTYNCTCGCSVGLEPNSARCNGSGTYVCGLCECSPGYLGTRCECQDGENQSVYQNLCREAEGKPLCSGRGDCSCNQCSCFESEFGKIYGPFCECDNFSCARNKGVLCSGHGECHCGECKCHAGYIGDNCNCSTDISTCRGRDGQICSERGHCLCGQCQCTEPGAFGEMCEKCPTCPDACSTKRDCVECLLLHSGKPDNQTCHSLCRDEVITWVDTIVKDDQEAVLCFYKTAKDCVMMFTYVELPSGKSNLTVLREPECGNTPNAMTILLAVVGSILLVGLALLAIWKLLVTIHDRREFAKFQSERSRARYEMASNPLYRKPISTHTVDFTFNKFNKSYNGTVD
# Chain of Integrin alpha-IIb/beta-3 (P05106 27-788 limits assumed): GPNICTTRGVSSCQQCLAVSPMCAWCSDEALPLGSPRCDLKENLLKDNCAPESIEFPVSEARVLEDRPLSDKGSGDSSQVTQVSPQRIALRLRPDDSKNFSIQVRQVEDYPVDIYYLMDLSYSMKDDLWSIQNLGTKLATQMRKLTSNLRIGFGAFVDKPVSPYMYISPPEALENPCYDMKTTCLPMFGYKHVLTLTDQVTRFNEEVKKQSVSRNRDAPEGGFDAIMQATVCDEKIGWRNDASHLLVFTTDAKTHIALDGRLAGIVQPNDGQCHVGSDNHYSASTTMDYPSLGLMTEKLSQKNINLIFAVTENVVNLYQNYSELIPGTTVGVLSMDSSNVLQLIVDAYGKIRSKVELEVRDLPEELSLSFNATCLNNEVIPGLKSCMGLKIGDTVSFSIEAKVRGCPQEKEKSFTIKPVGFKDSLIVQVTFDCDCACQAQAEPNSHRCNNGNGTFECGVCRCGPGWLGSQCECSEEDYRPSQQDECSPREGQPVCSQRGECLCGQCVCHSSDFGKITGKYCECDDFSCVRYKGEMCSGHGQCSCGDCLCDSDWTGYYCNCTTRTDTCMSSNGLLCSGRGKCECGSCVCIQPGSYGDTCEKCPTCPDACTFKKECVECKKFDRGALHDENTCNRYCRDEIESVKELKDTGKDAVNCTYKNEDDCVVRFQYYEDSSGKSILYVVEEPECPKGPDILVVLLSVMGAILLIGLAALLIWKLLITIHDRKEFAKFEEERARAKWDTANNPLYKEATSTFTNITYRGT
# Chain of Integrin alpha-IIb/beta-3 (P08514 32-887 limits assumed): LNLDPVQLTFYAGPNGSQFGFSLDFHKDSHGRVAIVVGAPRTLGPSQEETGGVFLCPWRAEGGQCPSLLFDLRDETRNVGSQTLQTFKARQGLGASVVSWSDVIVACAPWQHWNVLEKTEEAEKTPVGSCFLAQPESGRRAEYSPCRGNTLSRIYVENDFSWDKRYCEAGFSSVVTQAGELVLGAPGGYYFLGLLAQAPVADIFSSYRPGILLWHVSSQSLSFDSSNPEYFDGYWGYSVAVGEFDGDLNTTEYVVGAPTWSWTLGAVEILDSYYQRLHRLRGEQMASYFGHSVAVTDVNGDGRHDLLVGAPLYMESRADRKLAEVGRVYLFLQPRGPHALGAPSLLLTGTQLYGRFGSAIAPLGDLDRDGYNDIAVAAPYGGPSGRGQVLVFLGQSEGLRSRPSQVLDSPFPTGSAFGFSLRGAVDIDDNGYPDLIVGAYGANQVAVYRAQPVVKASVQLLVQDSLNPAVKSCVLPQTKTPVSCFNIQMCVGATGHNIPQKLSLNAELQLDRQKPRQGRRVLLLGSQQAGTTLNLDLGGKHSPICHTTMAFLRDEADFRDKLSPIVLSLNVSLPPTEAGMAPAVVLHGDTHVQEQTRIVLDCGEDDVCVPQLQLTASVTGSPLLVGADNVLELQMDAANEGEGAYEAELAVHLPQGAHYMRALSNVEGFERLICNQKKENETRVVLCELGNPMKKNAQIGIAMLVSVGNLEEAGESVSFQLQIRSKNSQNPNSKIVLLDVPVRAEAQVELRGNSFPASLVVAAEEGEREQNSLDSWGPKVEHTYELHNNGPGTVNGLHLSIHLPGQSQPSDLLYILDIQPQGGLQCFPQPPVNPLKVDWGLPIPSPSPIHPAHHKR
# Chain of Integrin alpha-IIb/beta-3 (P08514 891-1039 limits assumed): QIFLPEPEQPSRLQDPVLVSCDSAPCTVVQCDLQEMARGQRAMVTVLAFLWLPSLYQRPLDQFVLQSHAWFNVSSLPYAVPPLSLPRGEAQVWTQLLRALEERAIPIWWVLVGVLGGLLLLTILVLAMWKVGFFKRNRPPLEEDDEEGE
Compound,IC50 (Homo sapiens),IC50 (Integrin alpha-V/beta-5),IC50 [1]
COc1ccc(C[C@@H]2NC(=O)[C@H](CC(=O)O)NC(=O)CNC(=O)[C@H](CCCNC(=N)N)NC(=O)[C@H](Cc3ccc(O)cc3)NC(=O)CNC(=O)[C@@H](NC(=O)[C@@H](N)CCCNC(=N)N)C3(CCCCC3)SSC[C@@H](C(=O)N[C@@H](CCCNC(=N)N)C(=O)O)NC(=O)[C@H](CCCNC(=N)N)NC2=O)cc1,850 nM,8800 nM,–
COc1ccc(C[C@@H]2NC(=O)[C@H](CC(=O)O)NC(=O)CNC(=O)[C@H](CCCN=C(N)N)NC(=O)[C@@H](Cc3c[nH]cn3)NC(=O)CNC(=O)[C@@H](NC(=O)[C@@H](N)CCCN=C(N)N)C3(CCCCC3)SSC[C@@H](C(=O)N[C@@H](CCCN=C(N)N)C(=O)O)NC(=O)[C@H](CCCN=C(N)N)NC2=O)cc1,400 nM,–,–
COc1ccc(C[C@@H]2NC(=O)[C@H](CC(=O)O)NC(=O)CNC(=O)[C@H](CCCN=C(N)N)NC(=O)[C@H](Cc3c[nH]cn3)NC(=O)[C@H](CC(N)=O)NC(=O)[C@@H](NC(=O)[C@@H](N)CCCN=C(N)N)C3(CCCCC3)SSC[C@@H](C(=O)N[C@@H](CCCN=C(N)N)C(=O)O)NC(=O)[C@H](CCCN=C(N)N)NC2=O)cc1,990 nM,–,–
COc1ccc(C[C@@H]2NC(=O)[C@H](CC(=O)O)NC(=O)CNC(=O)[C@H](CCCN=C(N)N)NC(=O)[C@H](Cc3c[nH]cn3)NC(=O)[C@H](CC(=O)O)NC(=O)[C@@H](NC(=O)[C@@H](N)CCCN=C(N)N)C3(CCCCC3)SSC[C@@H](C(=O)N[C@@H](CCCN=C(N)N)C(=O)O)NC(=O)[C@H](CCCN=C(N)N)NC2=O)cc1,2750 nM,7200 nM,–
CC(C)[C@H]1NC(=O)[C@H](CC(=O)O)NC(=O)CNC(=O)[C@H](CCCN=C(N)N)NC(=O)[C@@H](Cc2c[nH]cn2)NC(=O)CNC(=O)[C@@H](N)CCC/N=C(/N)NC(=O)[C@H](N)C2(CCCCC2)SSC[C@@H](C(=O)N[C@@H](CCCN=C(N)N)C(=O)O)NC(=O)[C@H](CCCN=C(N)N)NC1=O,690 nM,–,–
NC(N)=NCCC[C@H](NC(=O)[C@@H]1CSSC2(CCCCC2)[C@H](NC(=O)[C@@H](N)CCCN=C(N)N)C(=O)NCC(=O)N[C@@H](Cc2c[nH]cn2)C(=O)N[C@@H](CCCN=C(N)N)C(=O)NCC(=O)N[C@@H](CC(=O)O)C(=O)N[C@@H](Cc2ccc(O)cc2)C(=O)N[C@@H](CCCN=C(N)N)C(=O)N1)C(=O)O,970 nM,–,–
COc1ccc(C[C@@H]2NC(=O)[C@H](CC(=O)O)NC(=O)CNC(=O)[C@H](CCCN=C(N)N)NC(=O)[C@H](Cc3c[nH]cn3)NC(=O)[C@H](CO)NC(=O)[C@@H](NC(=O)[C@@H](N)CCCN=C(N)N)C3(CCCCC3)SSC[C@@H](C(=O)N[C@@H](CCCN=C(N)N)C(=O)O)NC(=O)[C@H](CCCN=C(N)N)NC2=O)cc1,950 nM,6600 nM,–
COc1ccc(C[C@@H]2NC(=O)[C@H](CC(=O)O)NC(=O)CNC(=O)[C@H](CCCN=C(N)N)NC(=O)[C@@H]3CCCN3C(=O)[C@H](CC(N)=O)NC(=O)CCSSC[C@@H](C(N)=O)NC(=O)[C@H](CCCN=C(N)N)NC2=O)cc1,–,3000 nM,–
N=C(N)NCCC[C@H](NC(=O)[C@@H]1CSSC2(CCCCC2)[C@H](NC(=O)[C@@H](N)CCCNC(=N)N)C(=O)NCC(=O)N[C@@H](Cc2c[nH]cn2)C(=O)N[C@@H](CCCNC(=N)N)C(=O)NCC(=O)N[C@@H](CC(=O)O)C(=O)N[C@@H](CCc2ccccc2)C(=O)N[C@@H](CCCNC(=N)N)C(=O)N1)C(=O)O,600 nM,–,–
CC[C@H](C)[C@@H]1NC(=O)[C@@H](NC(=O)[C@@H](N)CCCN=C(N)N)C2(CCCCC2)SSC[C@@H](C(=O)N[C@@H](CCCN=C(N)N)C(=O)O)NC(=O)[C@H](CCCN=C(N)N)NC(=O)[C@H](Cc2ccc(OC)cc2)NC(=O)[C@H](CC(=O)O)NC(=O)CNC(=O)[C@H](CCCN=C(N)N)NC(=O)[C@H](Cc2c[nH]cn2)NC1=O,–,9900 nM,–
COc1ccc(C[C@@H]2NC(=O)[C@H](CC(=O)O)NC(=O)CNC(=O)[C@H](CCCNC(=N)N)NC(=O)[C@@H]3CCCN3C(=O)CNC(=O)[C@@H](NC(=O)[C@@H](N)CCCNC(=N)N)C3(CCCCC3)SSC[C@@H](C(=O)N[C@@H](CCCNC(=N)N)C(=O)O)NC(=O)[C@H](CCCNC(=N)N)NC2=O)cc1,–,1700 nM,–
COc1ccc(C[C@@H]2NC(=O)[C@H](CC(=O)O)NC(=O)CNC(=O)[C@H](CCCNC(=N)N)NC(=O)[C@@H](Cc3ccc(O)cc3)NC(=O)CNC(=O)[C@@H](NC(=O)[C@@H](N)CCCNC(=N)N)C3(CCCCC3)SSC[C@@H](C(=O)N[C@@H](CCCNC(=N)N)C(=O)O)NC(=O)[C@H](CCCNC(=N)N)NC2=O)cc1,520 nM,10000 nM,–
COc1ccc(C[C@@H]2NC(=O)[C@H](CC(=O)O)NC(=O)CNC(=O)[C@H](CCCN=C(N)N)NC(=O)[C@@H]3CCCN3C(=O)[C@H](CC(N)=O)NC(=O)CC3(CCCCC3)SSC[C@@H](C(N)=O)NC(=O)[C@H](CCCN=C(N)N)NC2=O)cc1 (NPRGDY(Me)RC-NH2; linker N-8 via X1),170 nM,4900 nM,–
CC(C)C[C@@H]1NC(=O)[C@H](CC(=O)O)NC(=O)CNC(=O)[C@H](CCCNC(=N)N)NC(=O)[C@H](Cc2c[nH]cn2)NC(=O)CNC(=O)[C@H](NC(=O)CN)C(C)(C)SSC[C@@H](C(=O)N[C@@H](C)C(=O)O)NC(=O)[C@H](CCCNC(=N)N)NC1=O (stereo in doubt; 1),–,8260 nM,–
CC(C)C[C@@H]1NC(=O)[C@H](CC(=O)O)NC(=O)CNC(=O)[C@H](CCCNC(=N)N)NC(=O)[C@H](Cc2c[nH]cn2)NC(=O)CNC(=O)[C@H](NC(=O)CN)C(C)(C)SSC[C@@H](C(=O)N[C@@H](C)C(=O)O)NC(=O)[C@H](CCCNC(=N)N)NC1=O (stereo in doubt; 2),–,–,150 nM

# Now from value to compound:
IC50 (Homo sapiens),IC50 (Integrin alpha-V/beta-5),IC50 [1],Compound
–,3460 nM,–,COc1ccc(C[C@@H]2NC(=O)[C@H](CC(=O)O)NC(=O)CNC(=O)[C@H](CCCNC(=N)N)NC(=O)[C@@H]3CCCN3C(=O)[C@H](CC(N)=O)NC(=O)[C@@H](NC(C)=O)CSSC[C@@H](C(N)=O)NC(=O)[C@H](CCCNC(N)=O)NC2=O)cc1
–,7700 nM,–,COc1ccc(C[C@@H]2NC(=O)[C@H](CC(=O)O)NC(=O)CNC(=O)[C@H](CCCNC(=N)N)NC(=O)[C@@H]3CCCN3C(=O)[C@H](CC(N)=O)NC(=O)[C@@H](NC(C)=O)CSSC[C@@H](C(N)=O)NC(=O)[C@H](CCCN)NC2=O)cc1
–,8850 nM,–,COc1ccc(C[C@@H]2NC(=O)[C@H](CC(=O)O)NC(=O)CNC(=O)[C@H](CCCNC(=N)N)NC(=O)[C@@H]3CCCN3C(=O)[C@H](CC(N)=O)NC(=O)[C@@H](NC(C)=O)CSSC[C@@H](C(N)=O)NC(=O)[C@H](C)NC2=O)cc1
–,9470 nM,–,COc1ccc(C[C@@H]2NC(=O)[C@H](CC(=O)O)NC(=O)CNC(=O)[C@H](CCCNC(=N)N)NC(=O)[C@@H]3CCCN3C(=O)[C@H](CC(N)=O)NC(=O)[C@@H](NC(C)=O)CSSC[C@@H](C(N)=O)NC(=O)[C@H](CCC(=O)O)NC2=O)cc1
–,2340 nM,–,COc1ccc(C[C@@H]2NC(=O)[C@H](CC(=O)O)NC(=O)CNC(=O)[C@H](CCCN=C(N)N)NC(=O)[C@@H]3CCCN3C(=O)[C@H](CC(N)=O)NC(=O)[C@@H](NC(C)=O)C3(CCCCC3)SSC[C@@H](C(N)=O)NC(=O)[C@H](CCCN=C(N)N)NC2=O)cc1 [listing 1 of 2 here]
150 nM,–,–,COc1ccc(C[C@@H]2NC(=O)[C@H](CC(=O)O)NC(=O)CNC(=O)[C@H](CCCN=C(N)N)NC(=O)[C@@H]3CCCN3C(=O)[C@H](CC(N)=O)NC(=O)[C@@H](NC(C)=O)C3(CCCCC3)SSC[C@@H](C(N)=O)NC(=O)[C@H](CCCN=C(N)N)NC2=O)cc1 [listing 2 of 2 here]
100 nM,10000 nM,–,CCCCOc1ccc(C[C@@H]2NC(=O)[C@H](CC(=O)O)NC(=O)CNC(=O)[C@H](CCCNC(=N)N)NC(=O)[C@@H]3CCCN3C(=O)[C@H](CC(N)=O)NC(=O)[C@@H](NC(C)=O)CSSC[C@@H](C(N)=O)NC(=O)[C@H](CCCNC(=N)N)NC2=O)cc1
7600 nM,7140 nM,–,COc1ccc(C[C@@H]2NC(=O)[C@H](CC(=O)O)NC(=O)CNC(=O)[C@H](CCCNC(=N)N)NC(=O)[C@@H]3CCCN3C(=O)[C@H](CC(N)=O)NC(=O)[C@@H](NC(C)=O)CSSC[C@@H](C(N)=O)NC(=O)[C@H](CC(C)C)NC2=O)cc1
–,5820 nM,–,COc1ccc(C[C@@H]2NC(=O)[C@H](CC(=O)O)NC(=O)CNC(=O)[C@H](CCCNC(=N)N)NC(=O)[C@@H]3CCCN3C(=O)[C@H](CC(N)=O)NC(=O)[C@@H](NC(C)=O)CSSC[C@@H](C(N)=O)NC(=O)[C@H](CCCCN)NC2=O)cc1
480 nM,–,–,CCCCOc1ccc(C[C@@H]2NC(=O)[C@H](CC(=O)O)NC(=O)CNC(=O)[C@H](CCCN=C(N)N)NC(=O)[C@@H]3CCCN3C(=O)[C@H]([C@@H](C)CC)NC(=O)[C@@H](NC(C)=O)CSSC[C@@H](C(N)=O)NC(=O)[C@H](CCCN=C(N)N)NC2=O)cc1
700 nM,–,–,COc1ccc(C[C@@H]2NC(=O)[C@H](CC(=O)O)NC(=O)CNC(=O)[C@H](CCCCN)NC(=O)[C@@H]3CCCN3C(=O)[C@H](CC(N)=O)NC(=O)[C@@H](NC(C)=O)CSSC[C@@H](C(N)=O)NC(=O)[C@H](CCCN=C(N)N)NC2=O)cc1
330 nM,–,–,CC[C@H](C)[C@@H]1NC(=O)[C@@H](NC(C)=O)CSSC[C@@H](C(N)=O)NC(=O)[C@H](CCCN=C(N)N)NC(=O)[C@H](Cc2ccc(O)cc2)NC(=O)[C@H](CC(=O)O)NC(=O)CNC(=O)[C@H](CCCN=C(N)N)NC(=O)[C@@H]2CCCN2C1=O (Ac-CIPRGDYRC-NH2; disulfide 1-9)
170 nM,–,–,COc1ccc(C[C@@H]2NC(=O)[C@H](CC(=O)O)NC(=O)CNC(=O)[C@H](CCCN=C(N)N)NC(=O)[C@@H]3CCCN3C(=O)[C@H](CC(N)=O)NC(=O)[C@H](C)SSC[C@@H](C(N)=O)NC(=O)[C@H](CCCN=C(N)N)NC2=O)cc1 (NPRGDY(Me)RC-NH2; linker N-8 via X4)
